How the values were obtained:
[1] = target: HIV-1 MA protein (Human immunodeficiency virus type 1 group M subtype B, UniProt P12493); assay: HIV-1 MA crosslinking, dimer/monomer immunoblot; type: biochemical; conditions: 30 µM MA, 50 µM compound
Outline: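 Purified HIV-1 MA at 30 µM in 25 mM sodium phosphate (pH 7.8) plus 50 mM NaCl, incubated 2 h at 25°C with or without 50 µM test compound. Dimer and monomer bands were then measured, and percentage MA crosslinking was derived from them.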

[2] = tested on: HIV-1 PrGag in immature virus particles; assay: Virus crosslink analysis, immature HIV-1 particles; type: biochemical; conditions: 1 mM compound, 1 h at 25°C
[3] = tested on: HIV-1 virus particles; assay: Inactivation of luciferase-transducing HIV-1; type: cell-based; conditions: 1 mM, virus treated 1 h at 37°C, HEK293T cells, 48 h
[4] = tested on: HIV-1; conditions: ref [21]–[3]; cited from earlier work
[5] = tested on: HIV-1 virus particles; assay: Inactivation of GFP-transducing HIV-1; type: cell-based; conditions: 1 mM, virus treated 1 h at 37°C, HEK293T cells, 48 h
[6] = Peptide crosslinking analysis; type: biochemical; conditions: 0.1 mM peptide, 1 mM compound, 2 h 25°C, reducing SDS-PAGE
[7] = tested on: leukotriene synthesis; conditions: read-out: IC50 concentrations; ref [8]–[9]; cited from earlier work
[8] = target: soluble guanylate cyclase; conditions: read-out: IC50 concentrations; ref [8]–[9]; cited from earlier work
[9] = target: HIV-1 MA-RNA binding (Human immunodeficiency virus type 1 group M subtype B, UniProt P12493); assay: Fluorescence polarization; conditions: screen of 50,000 compounds

Row | Structure (SMILES) | MA dimer formation (in words) [1] | HIV-1 PrGag dimer band [2] | peptide dimer formation [6] | further results
1 | COC1=C(Br)C(=O)c2ncccc2C1=O [Compound 102729, 7-bromo-6-methoxy-5,8-quinolinedione] | significant levels of dimer formation | to lower extents |  | 
2 | O=C1C=CC(=O)c2cnccc21 [Compound 76882, 5,8-isoquinolinedione] | efficiently formed dimers |  |  | 
3 | c1ccc(SSc2ccccn2)nc1 [Aldrithiol-2, 2,2'-dipyridyldisulfide] |  |  |  | virus infectivity level after treatment (luciferase, in words) [3]: nearly mock-infection levels; concentrations that inactivate HIV-1 [4]: 300 to 1000 µM; virus infection levels (GFP-positive cells, in words) [5]: dramatically reduced virus infection levels
4 | O=C1C=CC(=O)N1CCN1C(=O)C=CC1=O [BMOE, bis-maleimidoethane] |  |  | yielded dimers | 
5 | O=C1C(Nc2ccccc2)=CC(=O)c2ncccc21 [LY83583, 6-anilino-5,8-quinolinequinone] |  |  |  | IC50 [7]: 1 to 2 µM; IC50 [8]: 1 to 2 µM
6 | O=C1C=CC(=O)N1CCCCCCN1C(=O)C=CC1=O [BMH, 1,6-bis-maleimidohexane, reference compound] |  | a dimer band was observed | yielded dimers | 
7 | O=C1C(Cl)=C(Cl)C(=O)c2ncccc21 [Compound 81047, 6,7-dichloro-5,8-quinolinedione] | efficiently formed dimers |  |  | inhibition of MA-RNA binding in library screen (in words) [9]: potently inhibited MA-RNA binding
8 | COC1=C(Cl)C(=O)c2ncccc2C1=O [Compound 81048, 7-chloro-6-methoxy-5,8-quinolinedione] | significant levels of dimer formation |  |  | 
9 | O=C1C(Cl)=C(Cl)C(=O)c2ccccc21 [Compound 537, 2,3-dichloronaphthoquinone] | efficiently formed dimers | showed the HIV-1 PrGag dimer band | yielded dimers | 
